As usually defined, the inhibition is the percentage by which the read-out fell short of the control. For orientation: MIC means the smallest concentration in the dilution series that meets the test's criterion for growth inhibition. A word on the IC50: it is the concentration that gives 50% inhibition. By half-life is commonly meant the time in which the quantity being followed falls by half. Broadly, the MIC50 is the lowest concentration that inhibits either 50% of growth or 50% of the strains tested, depending on the study. A high value points to lower susceptibility. The term MIC90 denotes an inhibitory concentration at the 90% level, which refers to growth in some studies and to a panel of isolates in others.

These results are taken from ChEMBL document CHEMBL4837261, “Optimization of TopoIV Potency, ADMET Properties, and hERG Inhibition of 5-Amino-1,3-dioxane-Linked Novel Bacterial Topoisomerase Inhibitors: Identification of a Lead with In Vivo Efficacy against MRSA” (J Med Chem, 2021).

In brackets after ≈: the same amount, converted by molar mass.

One data set concerns the target CYP2D6 (Homo sapiens, UniProt P10635). The experiment in a line: Inhibition of CYP2D6 (unknown origin) at 10 uM relative to control. The data set is classed as ADME.
Data set [1] is described as follows: Permeability of the compound from apical to basolateral side in human Caco-2 cells. The data set is classed as ADME, cell-based. To be noted: read-out: permeability.
Data set [2] has as its system Staphylococcus aureus. The experiment in a line: Antibacterial activity against Staphylococcus aureus 3527 by CLSI method. Format: functional.
In a further data set the target is CYP2C8 (Homo sapiens, UniProt P10632). The experiment in a line: Inhibition of CYP2C8 (unknown origin) at 10 uM relative to control. Format: ADME.
In data set [3] the test system is Staphylococcus aureus. Nature of the data set: Antibacterial activity against Staphylococcus aureus ATCC 29213 by CLSI method. The data set is classed as functional.
The nature of data set [4]: Permeability of the compound from basolateral to apical side in human Caco-2 cells. To be noted: read-out: permeability. The data set is classed as ADME, cell-based. In short, it runs like this:
(§1)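 Run at RTI International. Covers plasma protein binding (mouse, human; percent free), CACO-2 permeability and efflux, and microsomal stability (mouse and human microsomes) giving half-life.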
On the technique in general: Passage across Caco-2 layers is used to estimate intestinal permeability.

For data set [5], the target named is 5-hydroxytryptamine receptor 2B (Homo sapiens) (UniProt P41595). Nature of the data set: Displacement of [3H]Lysergic acid diethylamide from human recombinant 5HT2B receptor expressed in CHO-K1 cells at 100 uM by radioligand binding assay. Format: cell-based. For orientation: In a radioligand displacement assay an active substance lowers the binding of a labelled ligand.

The target in data set [6] is Acetylcholinesterase (Homo sapiens) (UniProt P22303). Nature of the data set: Inhibition of human recombinant acetylcholinesterase receptor expressed in HEK293 cells at 100 uM by spectrophotometry. The data set is classed as cell-based.
The next data set concerns the target Topoisomerase IV (Staphylococcus aureus, UniProt P0C1S7+P0C1U9). The experiment in a line: Inhibition of Staphylococcus aureus topoisomerase IV decatenation activity using kDNA as substrate by ethidium bromide/bromophenol blue staining based agarose gel electrophoresis analysis. The data set is classed as protein-complex assay.
For another data set, the target named is DNA gyrase (Staphylococcus aureus, UniProt P0A0K8+P20831). Nature of the data set: Inhibition of Staphylococcus aureus Gyrase supercoiling activity assessed as reduction in supercoiling pBR322 DNA by measuring relaxation by bromophenol blue staining based TAE gel method. Format: protein-complex assay.
Another data set has as its target CYP2B6 (Homo sapiens, UniProt P20813). The experiment in a line: Inhibition of CYP2B6 (unknown origin) at 10 uM relative to control. Format: ADME.
Data set [7] deals with Staphylococcus aureus. The experiment in a line: Antibacterial activity against Staphylococcus aureus harbouring GyrA D83N mutant by CLSI method. The data set is classed as functional.
The subject of a further data set is HepaRG. The experiment in a line: Cytotoxicity against human HepaRG cells at 100 uM by ATP depletion assay. Format: cell-based. In short, it runs like this:
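An ATP depletion read-out in HepaRG cells gave cytotoxicity across 0.01–100 μM, reported as % cytotoxicity at 100 μM.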

Another data set concerns the target CYP1A2 (Homo sapiens, UniProt P05177). The experiment in a line: Inhibition of CYP1A2 (unknown origin) at 10 uM relative to control. Format: ADME.
Data set [8] can be described thus: Metabolic stability in human microsomes assessed as half life. The data set is classed as ADME, Microsome. In short, it runs like this: as §1
Data set [9] can be described thus: Metabolic stability in CD1 mouse microsomes assessed as half life. Format: ADME, Microsome.
The test system of data set [10] is Staphylococcus aureus. The experiment in a line: Selectivity index, ratio of IC50 for inhibition of Staphylococcus aureus topoisomerase IV decatenation activity to IC50 for inhibition of Staphylococcus aureus DNA gyrase supercoiling activity. A digest of the protocol: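 Both IC50s were measured in gel-based assays with S. aureus enzymes: supercoiling inhibition for DNA gyrase and decatenation inhibition for TopoIV. The ratio is TopoIV IC50 divided by gyrase IC50.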

Data set [11] deals with Staphylococcus aureus. The experiment in a line: Antibacterial activity against cystic fibrosis isolate Staphylococcus aureus by CLSI method. The data set is classed as functional.
A further data set deals with CYP2C9 (Homo sapiens, UniProt P11712). The experiment in a line: Inhibition of CYP2C9 (unknown origin) at 10 uM relative to control. The data set is classed as ADME.
The target in a further data set is CYP2C19 (Homo sapiens, UniProt P33261). The experiment in a line: Inhibition of CYP2C19 (unknown origin) at 10 uM relative to control. Format: ADME.
The test system of data set [12] is Staphylococcus aureus. Nature of the data set: Antibacterial activity against methicillin-resistant Staphylococcus aureus USA300 by CLSI method. Format: functional.
Data set [13] can be described thus: Metabolic stability in CD1 mouse liver microsomes assessed as half life at 2 uM measured up to 120 mins by LC-MS/MS analysis. Format: ADME, Microsome. For orientation: Liver microsomes are vesicles of endoplasmic reticulum, rich in cytochrome P450 enzymes.
A short description of data set [14]: Plasma protein binding in human. The note with it: read-out: PPB (converted). The data set is classed as ADME, cell-free. A digest of the protocol: (§2)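 Run at Charles River (Worcester). Plasma protein binding was measured in mouse, dog and human plasma. Thermodynamic solubility was measured in buffer at pH 7.4.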
The nature of data set [15]: Growth inhibition of human K/VP.5 cells incubated for 48 hrs by NBTI cell counting analysis. Format: functional. To be noted: K562, 48 h.
A short description of data set [16]: Thermodynamic solubility of the compound at pH 7.4. To be noted: buffer, read-out: Therm_solubility. The data set is classed as physicochemical. A digest of the protocol: as §2
A further data set deals with Bacillus anthracis. The experiment in a line: Antibacterial activity against Bacillus anthracis by CLSI method. The data set is classed as functional.
For data set [17], the system named is Staphylococcus aureus. Nature of the data set: Antibacterial activity against fluoroquinolone-resistant methicillin-resistant Staphylococcus aureus by CLSI method. Format: functional. A digest of the protocol: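 MICs against ciprofloxacin-resistant MRSA USA300, determined following CLSI guidelines. Each determination was run at least in triplicate, and observed ranges were reported where appropriate.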

A short description of data set [18]: Plasma protein binding in dog. The data set is classed as ADME, cell-free, Canis lupus familiaris. To be noted: read-out: PPB (converted). A digest of the protocol:
as §2

A further data set relates to Streptococcus pneumoniae. Nature of the data set: Antibacterial activity against Streptococcus pneumoniae by CLSI method. Format: functional.
For the next data set, the system named is Enterococcus sp. Nature of the data set: Antibacterial activity against Enterococcus sp. by CLSI method. The data set is classed as functional.
The nature of data set [19]: Metabolic stability in CD1 mouse liver microsomes assessed as intrinsic clearance at 2 uM measured up to 120 mins by LC-MS/MS analysis. The data set is classed as ADME, Microsome. The note with it: 2 h.
The subject of the next data set is Acinetobacter baumannii. Nature of the data set: Antibacterial activity against Acinetobacter baumannii by CLSI method. Format: functional.
The subject of data set [20] is Staphylococcus aureus. The experiment in a line: Antibacterial activity against Staphylococcus aureus by CLSI method. The data set is classed as functional. In short, it runs like this: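 MICs were determined by broth microdilution per CLSI guidelines, in triplicate at minimum. Strains were S. aureus ATCC 29213, MRSA USA300 and a cystic fibrosis respiratory isolate, and ranges are given where seen.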

A short description of data set [21]: Plasma protein binding in mouse. Format: ADME, cell-free. To be noted: read-out: PPB (converted). A digest of the protocol:
as §2

The target in data set [22] is Voltage-gated inwardly rectifying potassium channel KCNH2 (Homo sapiens, UniProt Q12809). Nature of the data set: Inhibition of human ERG. A digest of the protocol: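 hERG channel inhibition was measured on the IonWorks Barracuda automated patch system. IC50 came from eight-point concentration–response curves with four replicates per concentration.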
A short description of data set [23]: Half life in ICR (CD-1) mouse at 10 mg/kg, iv measured up to 1440 mins by LC-MS/MS analysis. The data set is classed as ADME, organism-based. To be noted: in vivo. In short, it runs like this:
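Male ICR (CD-1) mice, 22 ± 2 g, given the free base in DMSO/Solutol HS-15/0.9% NaCl (5/5/90, v/v/v), IV at 10 mg/kg or PO at 50 mg/kg; 24 mice per route, three per timepoint. Plasma was taken by cardiac puncture at 3–1440 min (IV) or 10–1440 min (PO), measured by LC-MS/MS, and parameters were derived by noncompartmental analysis.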

For the molecule `COc1ccc2ncc(F)c(C(O)C[C@H]3OC[C@H](NCc4cc5c(nn4)OCCS5)CO3)c2n1` (mixture of isomers), the inhibition at 10 µM against CYP2D6, on CYP2C8, on CYP2B6, against CYP1A2, at CYP2C9 and on CYP2C19 was above 50% throughout. Moreover, the Papp A→B in [1] is 7.85 ×10⁻⁶ cm/s. The MIC against Staphylococcus aureus [2] amounted to 0.5 µg/mL (≈ 1.02 µM); with Staphylococcus aureus [3] it was 0.5 µg/mL (≈ 1.02 µM); with Staphylococcus aureus [7], 8 µg/mL (≈ 16.3 µM); in the data set with Staphylococcus aureus [11], 0.5 µg/mL (≈ 1.02 µM); in the data set on Staphylococcus aureus [12] it was 1 µg/mL (≈ 2.04 µM). Besides, the Papp B→A in data set [4] turned out to be 94.8 ×10⁻⁶ cm/s. Further, the inhibition in [5] and in data set [6] was above 45% each time. The IC50 against Topoisomerase IV came to 11 µM; at DNA gyrase it was 0.24 µM. The molecule also gave an Activity in the data set on HepaRG of 17%. Further, the half-life was 26 min in data set [8] and 21 min in data set [9]. Also, the Ratio IC50 in the data set with Staphylococcus aureus [10] is 47.
As to `COc1ccc2ncc(F)c(C(O)C[C@H]3OC[C@H](NCc4ccc5c(c4)OCCO5)CO3)c2c1` (mixture of isomers), in data set [13], the half-life at 2 µM was 6.54 min. The fraction unbound in data set [14], in [18] and in data set [21] was 0.11 each time. Moreover, the MIC in the data set with Staphylococcus aureus [2] stood at 0.125 µg/mL (≈ 0.266 µM); against Staphylococcus aureus [3], 0.125 µg/mL (≈ 0.266 µM); in the data set on Staphylococcus aureus [17] it was 0.25 µg/mL (≈ 0.531 µM); against Staphylococcus aureus [7], 2 µg/mL (≈ 4.25 µM); in the data set on Staphylococcus aureus [11], 0.125 µg/mL (≈ 0.266 µM); in the data set with Staphylococcus aureus [12], 0.125 µg/mL (≈ 0.266 µM). Also, the concentration for half-maximal inhibition (IC50) was 23.8 µM in data set [15], 5.5 µM against Topoisomerase IV, 0.064 µM at DNA gyrase and 8 µM in data set [22]. Also, the solubility thermodynamic in data set [16] was 186 µM (≈ 87.5 µg/mL). The MIC50 was 2 µg/mL (≈ 4.25 µM) in the data set with Bacillus anthracis; 1 µg/mL (≈ 2.13 µM) with Streptococcus pneumoniae; 0.12 µg/mL (≈ 0.255 µM) in the data set on Enterococcus sp.; 32 µg/mL (≈ 68 µM) with Acinetobacter baumannii; 0.12 µg/mL (≈ 0.255 µM) in the data set with Staphylococcus aureus [20]. In the data set on Bacillus anthracis, this molecule came in with an MIC90 of 8 µg/mL (≈ 17 µM). Also, in data set [19], the intrinsic clearance (CLint) amounted to 835 µL/min/mg.
For the molecule `COc1ccc2ncc(F)c(C[C@H](O)[C@@H]3CC[C@@H](NCc4cc5c(nn4)OCCS5)CO3)c2n1`, in data set [23], the half-life was 18.6 min.
